# Results gathered from unrelated publications.
# Each line is one published result; the experiments were not run side by side.
# Mode: inhibitor
# rep methyltransferase: Replicase polyprotein 1ab, methyltransferase (rep, Severe acute respiratory syndrome coronavirus 2, UniProt P0DTD1)
# rep main protease: Replicase polyprotein 1ab, main protease (rep, Severe acute respiratory syndrome coronavirus 2, UniProt P0DTD1)
Structure (SMILES),target,effect on,technique,pH,IC50 [µM]
CC(C)=CCOc1ccc(/C=C/C(=O)c2ccc(OCC=C(C)C)cc2OCC(=O)O)cc1,rep methyltransferase,enzyme activity,,,37.6
C[S+]([O-])CCCCN=C=S (stereo not drawn),rep main protease,enzyme activity,,,5.5
CCCCCCCCOc1ccccc1C(=O)Nc1ccc(C(=O)OCC[N+](C)(CC)CC)cc1,rep methyltransferase,enzyme activity,,,39.3
O=C(Cn1nnc2ccccc21)Nc1ccccc1N1CCc2sccc2C1,rep main protease,enzyme activity,FRET,,> 100
O=C(Oc1cncc(Cl)c1)c1cc2c(Cl)cc(Cl)cc2[nH]1,rep main protease,enzyme activity,,,0.0233
CC(=O)Nc1ccc2occ(Cc3c(O)ccc4cc(-c5ccccc5)c(=O)oc34)c(=O)c2c1,rep methyltransferase,enzyme activity,,,43.3
S=C=NCc1ccccc1,rep main protease,enzyme activity,,,> 20
Nc1nc2nc[nH]c2c(=S)[nH]1,"Replicase polyprotein 1ab, papain-like protease (rep, Severe acute respiratory syndrome coronavirus 2, UniProt P0DTD1)",enzyme activity,FRET,pH 7.5,> 60
COc1ccc(-c2csc(C3=C(O)CN(/N=C/c4c[nH]c5ccccc45)C3=N)n2)cc1,rep methyltransferase,enzyme activity,,,42.9
N=C(N)NN=C1C=CC(=NNC(N)=S)C=C1,rep main protease,enzyme activity,,,9.3
CC(C)c1nc(CN(C)C(=O)N[C@@H](CCN2CCOCC2)C(=O)N[C@H](CC[C@H](Cc2ccccc2)NC(=O)OCc2cncs2)Cc2ccccc2)cs1,rep main protease,enzyme activity,luciferase,,> 240
N[C@@H](C(=O)N[C@@H]1C(=O)N2C(C(=O)O)=C(Cl)CS[C@H]12)c1ccccc1,rep main protease,enzyme activity,,,17.6
Cc1c(O)cccc1C(=O)N[C@@H](CSc1ccccc1)[C@H](O)CN1C[C@H]2CCCC[C@H]2C[C@H]1C(=O)NC(C)(C)C,rep main protease,enzyme activity in cells,,,> 10
c1cnc(SCc2cccnc2)nc1,rep main protease,enzyme activity,,,0.15
C=C(c1ccc(C(=O)O)cc1)c1cc2c(cc1C)C(C)(C)CCC2(C)C,rep main protease,enzyme activity in cells,,,20
Cc1cccc(C)c1OCC(=O)N[C@@H](Cc1ccccc1)[C@@H](O)C[C@H](Cc1ccccc1)NC(=O)[C@H](C(C)C)N1CCCNC1=O,rep main protease,enzyme activity,,,206
[H]/N=C(\N/C(=N/[H])NCCCCCCNC(=N)NC(=N)Nc1ccc(Cl)cc1)Nc1ccc(Cl)cc1,rep methyltransferase,enzyme activity,,,43.7
CCOc1ccc(Nc2nc(-c3c(C)nc4ccccn34)cs2)cc1,rep main protease,enzyme activity,,,5.05
O=C(C1=C(O)C(=O)N(c2nc3ccc(F)cc3s2)C1c1cccc(F)c1)c1cccs1 (stereo not drawn),rep methyltransferase,enzyme activity,,,109
CN1Cc2ccccc2[C@@H]2c3cccc4[nH]cc(c34)C[C@H]21,rep main protease,enzyme activity,,,> 20
CCOC(=O)c1c(NC(=O)c2ccc3c(c2)CC(c2ccccc2)OC3=O)sc(C)c1C (stereo not drawn),rep methyltransferase,enzyme activity,,,47.9
CC(=O)N[C@@H](CS)C(=O)O,rep main protease,enzyme activity,,,> 450
Oc1ccc(O)cc1,rep methyltransferase,enzyme activity,,,12.2
O=C1c2ccccc2NC(c2cc([N+](=O)[O-])ccc2O)N1N=Cc1cc([N+](=O)[O-])ccc1O (stereo not drawn),rep main protease,enzyme activity in cells,,,> 40
